APJ agonist: agonists of human apelin receptor APJ, primary screen, CHO-K1 cells, PathHunter beta-arrestin, luminescence | P35414 | 0% DMSO wells, 100% apelin | activation, % at 20 µM | 0.11% of 330,000 active | AID 2520, 2010;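 active means activation more than six SD over the plate average, tested at 20 µM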;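 further: 0% = DMSO alone and 100% = apelin-13 at 10 nM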
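Assay system – PathHunter CHO-K1 APJ (AGTRL-1) beta-arrestin reporter cells · Compound – one dose, 20 µM compound, 1% DMSO · Timing – compound 90 min 25 °C, reagent 1 h · Measured by – luminescence from split beta-galactosidase complementation, Galacton Star/Emerald II substrate · Measure – beta-arrestin recruitment to APJ as agonist activity, luminescent signal · Benchmarks – DMSO vs Apelin-13 10 nM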
CCR6 antag: CCR6 receptor antagonists, primary screen, cell-based, CHO-K1, luminescence, beta-arrestin, uHTS. inhibition, % at 20 µM. C-C chemokine receptor type 6 (Homo sapiens), P51684. 0.49% of 340,000 active. CHO-K1 CCR6 PathHunter beta-arrestin, CCL20-stimulated;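 active means compounds whose inhibition of the agonist-driven luminescence signal at 20 µM reaches about 50%, limit read from the data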;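 further: cells stimulated with CCL20 at 14 nM final; plate controls were DMSO with CCL20 for no effect and DMSO without agonist for full effect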
B2AR ag: beta2AR agonists driving receptor internalization, primary screen, cell-based, FAP fluorogen, flow cytometry; response, % (concentration not given with the values); AID 504454, 2011; Am2.2-beta2AR cells; 0.43% of 340,000 active;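 active means response above a set limit, near 3 SD of response in nonfluorescent compounds, cut at about 42% in these data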
CXCR6 inh: CXCR6 receptor inhibitors, primary screen, cell-based, beta-arrestin, luminescence, CHO-K1 PathHunter, 1536-well | C-X-C chemokine receptor type 6 (Homo sapiens), O00574 | inhibition, % at 20 µM | 0.36% of 360,000 active | AID 602244, 2012; in the data active means inhibition above about 34%, passing the limit was not always enough;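 further: antagonist mode with CXCL16 agonist at 10 nM final; 0% = 10 nM CXCL16 with DMSO and 100% = unstimulated wells without agonist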
Target sequence (O00574 whole entry, looked up): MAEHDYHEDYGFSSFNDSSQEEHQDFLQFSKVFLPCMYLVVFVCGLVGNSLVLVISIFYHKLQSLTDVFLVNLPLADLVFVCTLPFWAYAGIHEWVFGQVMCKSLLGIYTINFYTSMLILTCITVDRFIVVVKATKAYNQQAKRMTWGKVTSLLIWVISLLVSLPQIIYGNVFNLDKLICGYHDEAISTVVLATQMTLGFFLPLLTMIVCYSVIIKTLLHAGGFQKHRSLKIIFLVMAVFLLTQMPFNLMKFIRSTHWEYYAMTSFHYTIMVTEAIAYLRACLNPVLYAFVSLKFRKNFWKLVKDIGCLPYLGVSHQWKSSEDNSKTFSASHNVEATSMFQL
PfG6PD inh: PfG6PD enzyme inhibitors, primary screen, biochemical, fluorescence intensity, uHTS; inhibition, % at 20 µM; PfGluPho enzyme, NADPH resazurin-diaphorase fluorescence; 0.78% of 350,000 active; AID 504690, 2011; glucose-6-phosphate dehydrogenase-6-phosphogluconolactonase (Plasmodium falciparum 3D7);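 active means inhibition reaching at least a set limit at 20 µM in the primary screen, cut at about 59% in these data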;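 further: 0% = DMSO wells with substrate and 100% = DMSO wells lacking glucose-6-phosphate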
APJ antagonist: antagonists of human apelin receptor APJ, primary screen, CHO-K1 cells, beta-arrestin complementation, luminescence. inhibition, % at 20 µM. 0.32% of 330,000 active. AID 2521, 2010;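 active means inhibition above about 40% at 20 µM, limit read from the data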;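 further: cells challenged with 10 nM apelin-13 agonist together with compound; plate controls were apelin-13 plus DMSO wells for no effect and DMSO wells lacking apelin-13 for full effect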
An asterisk follows results filed as active. Only some compounds are listed: those with a hit (about 1.7% of all), similar ones and a draw of the others.

How did CCC(C)Sc1ccc(-c2nc3ccccn3c2NCc2ccccc2)cc1OC (stereo unspecified) do in these assays?
APJ agonist: 3.8; CCR6 antag: -3.2; B2AR ag: 35.2; CXCR6 inh: 14.7; PfG6PD inh: 3.5; APJ antagonist: -6.9

Results for CCc1ccc(C(=O)Cn2ncc(Cl)c(Cl)c2=O)cc1 ?
APJ agonist: 2.3; CCR6 antag: 0.7; B2AR ag: 39.8; CXCR6 inh: 10.3; PfG6PD inh: -6.1; APJ antagonist: 5.5

What do the screens show for `Cc1cc(N)ccc1-n1c(C)ccc1C`?
APJ agonist: 0.8; CCR6 antag: -5.7; B2AR ag: 2.4; CXCR6 inh: -10.0; PfG6PD inh: 59.2*; APJ antagonist: -6.7

What do the screens show for `Cc1ccccc1NC(=O)C(C)OC(=O)CNS(=O)(=O)c1ccc(C#N)cc1` (stereo unspecified)?
APJ agonist: 3.8; CCR6 antag: 2.4; B2AR ag: -0.3; CXCR6 inh: -7.9; PfG6PD inh: 6.7; APJ antagonist: -2.8

What do the screens show for `S=C(Nc1cc(Cl)ccc1Cl)Nn1cnnc1`?
APJ agonist: -4.8; CCR6 antag: -4.2; B2AR ag: 5.6; CXCR6 inh: -3.2; PfG6PD inh: 53.9; APJ antagonist: 16.0

How did O=C(N/N=C/c1ccc(OC(=O)c2ccc3c(c2)OCO3)cc1)c1cncc(Br)c1 do in these assays?
APJ agonist: -5.5; CCR6 antag: 17.1; B2AR ag: 51.6*; CXCR6 inh: 3.9; PfG6PD inh: -4.9; APJ antagonist: -4.9

Results for CC[n+]1c(/C=C/c2ccc(N(C)C)cc2)ccc2ccccc21 ?
CCR6 antag: 54.7*; B2AR ag: -82.0; CXCR6 inh: 38.8; PfG6PD inh: 14.6

How did COc1ccc(Cl)cc1C(=O)Nn1c(-c2cccs2)nc2ccccc2c1=O do in these assays?
APJ agonist: -2.1; CCR6 antag: 4.8; B2AR ag: 67.8*; CXCR6 inh: -0.3; PfG6PD inh: -5.3; APJ antagonist: 5.3

Results for CCOC(=O)c1nn(-c2ccccc2C)c(=O)c2c(N)scc12 ?
APJ agonist: -1.3; CCR6 antag: 39.2; B2AR ag: -2.4; CXCR6 inh: 30.8; PfG6PD inh: 47.1; APJ antagonist: 28.7

How did CCOc1cc(/C=C\[N+](=O)[O-])ccc1OCC(=O)Nc1ccccc1C do in these assays?
APJ agonist: 13.5; B2AR ag: 112.4*; CXCR6 inh: 26.7; PfG6PD inh: 30.5; APJ antagonist: 28.9

How did CCN1/C(=C/C(C)=C/c2sc3ccccc3[n+]2CC)Sc2ccccc21 do in these assays?
APJ agonist: -0.3; CCR6 antag: 61.7*; B2AR ag: -357.2; CXCR6 inh: 57.2*; PfG6PD inh: 41.4; APJ antagonist: 56.0*

What do the screens show for `O=C1Nc2ccc(Br)cc2/C1=N\N=C\C1=C(N2CCOCC2)C(=C/c2ccccc2)/CC1`?
CCR6 antag: 55.4*; B2AR ag: 22.7; CXCR6 inh: 40.9*; PfG6PD inh: 39.7

Results for O=C1c2cccnc2-c2ncccc21 ?
APJ agonist: -3.0; CCR6 antag: 12.8; B2AR ag: -2.8; CXCR6 inh: -5.1; PfG6PD inh: -4.9; APJ antagonist: 4.0

How did Cc1ccc(-c2nn3c(-c4ccco4)nnc3c3ccccc23)cc1S(=O)(=O)NCC1CCCO1 (stereo unspecified) do in these assays?
APJ agonist: -10.3; CCR6 antag: 50.9*; B2AR ag: 5.2; CXCR6 inh: 0.0; PfG6PD inh: 52.7; APJ antagonist: 11.4

How did Cc1cccc(/C=N/NC(=O)c2cc(-c3cccnc3)nc3ccccc23)c1 do in these assays?
APJ agonist: -3.0; CCR6 antag: -1.3; B2AR ag: -6.4; CXCR6 inh: 14.0; PfG6PD inh: 8.8; APJ antagonist: 9.3

Results for C/C(Cn1cnc([N+](=O)[O-])n1)=N\NC(=O)c1cccnc1 ?
APJ agonist: -2.0; CCR6 antag: 2.8; B2AR ag: -1.2; CXCR6 inh: -2.9; PfG6PD inh: 2.3; APJ antagonist: -12.1

Results for CCCOc1ccccc1/C=C1\SC(N2CCCCC2)=NC1=O ?
APJ agonist: 0.0; CCR6 antag: 18.9; B2AR ag: 0.6; CXCR6 inh: 12.7; PfG6PD inh: 11.8; APJ antagonist: -9.6

How did O=C(CCl)Nc1ccccc1Sc1ccc(Cl)cc1 do in these assays?
APJ agonist: -2.1; CCR6 antag: -11.4; B2AR ag: 25.6; CXCR6 inh: -19.4; PfG6PD inh: 86.7*; APJ antagonist: 2.7

Results for O=C1CSC(=S)N1/N=C/C=C/c1ccccc1 ?
APJ agonist: -1.8; CCR6 antag: 34.4; B2AR ag: 3.1; CXCR6 inh: 45.7*; PfG6PD inh: -8.4; APJ antagonist: 2.0

What do the screens show for `CC(=O)Nc1cccc(C(=O)/C=C/c2ccc(Br)cc2)c1`?
APJ agonist: 1.1; CCR6 antag: 47.5; B2AR ag: 66.8*; CXCR6 inh: -2.6; PfG6PD inh: -1.2; APJ antagonist: 0.4

How did Cc1cc(N)ccc1N1CCCC1 do in these assays?
APJ agonist: 1.8; CCR6 antag: -1.2; B2AR ag: 19.5; CXCR6 inh: 0.0; PfG6PD inh: 88.2*; APJ antagonist: -28.2

Results for CCOC(=O)/C(=C/c1ccc(OC(F)F)cc1)C1=Nn2c(nnc2-c2ccc(Cl)cc2)SC1 ?
CCR6 antag: 35.6; B2AR ag: 26.5; CXCR6 inh: 15.5; PfG6PD inh: 46.8

What do the screens show for `COCCCn1c(=O)c2sccc2n2c(CCCC(=O)NCc3ccccc3)nnc12`?
APJ agonist: 11.4; CCR6 antag: 5.7; B2AR ag: -8.9; CXCR6 inh: 2.6; PfG6PD inh: 1.6; APJ antagonist: 0.5

Results for N#CC(C#N)=C(N)/C(C#N)=C/c1cc(O)c(O)c(O)c1 ?
APJ agonist: -7.4; CCR6 antag: 70.5*; B2AR ag: 5.3; CXCR6 inh: 54.7*; PfG6PD inh: 7.1; APJ antagonist: 56.8*

What do the screens show for `Cc1cccc(/C=N/NC(=O)c2cc(-c3cccnc3)nc3c2c(C)nn3-c2ccccc2)c1`?
APJ agonist: -1.0; CCR6 antag: 4.6; B2AR ag: 103.4*; CXCR6 inh: 8.5; PfG6PD inh: 0.3; APJ antagonist: -3.2

How did CCCCCCNC(=O)N[C@@H](C(=O)NCCC[C@H]1CN2C(=NC[C@@H]2Cc2ccccc2)N1CCc1cccc(OC)c1)C(C)C do in these assays?
APJ agonist: -5.3; CCR6 antag: 2.4; PfG6PD inh: 64.5*; APJ antagonist: -0.3

What do the screens show for `CCN(Cc1cc2ccccc2[nH]c1=O)C(=O)c1cccnc1`?
APJ agonist: -2.1; CCR6 antag: 0.8; B2AR ag: 2.0; CXCR6 inh: 0.3; PfG6PD inh: -8.6; APJ antagonist: -3.1

Results for N#CC1(CCCN2CCCCC2)c2ccccc2CCc2ccccc21 ?
APJ agonist: -0.8; CCR6 antag: 23.9; B2AR ag: 4.9; CXCR6 inh: 4.6; PfG6PD inh: -6.1; APJ antagonist: 8.6

From PubChem
